Source: ChEMBL document CHEMBL1134458, “Synthesis and structure-activity relationships of cetiedil analogues as blockers of the Ca(2+)-activated K+ permeability of erythrocytes” (J Med Chem, 2001)

What was measured:
[1] = (§1) Partition coefficient (logP); assay type: physicochemical; details: octanol/water
Summary of the method: (§2)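 Calculated, not measured, for the free base by summing Mannhold/Rekker revised hydrophobic fragmental constants.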

Oryctolagus cuniculus [2] = species on record: Oryctolagus cuniculus; assay: Inhibition of K+ loss from rabbit blood cells treated with [Ca2+] ionophore A-23187.; assay type: functional
Summary of the method: (§3)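 Rabbit red cells were stored at 4 °C for up to 4 days, then suspended at ~1% hematocrit in low-K⁺ saline (0.1 mM KCl, 1 mM CaCl₂, inosine, Tris, pH 7.4) at 37 °C. They were preincubated 40–60 min with compound from DMSO stock (120 min for one; 3 min for highly lipophilic ones). A23187 2 μM was added, and K⁺ loss was read by K⁺ electrode over 3 min. Total K⁺ came from digitonin lysis, and loss was expressed as % of control.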

[3] = as §1; assay type: physicochemical; details: octanol/water; summary of the method: as §2; remark: listed apart in the source
Oryctolagus cuniculus [4] = species on record: Oryctolagus cuniculus; assay: Concentration required to cause 50% inhibition of K+ loss from rabbit blood cells treated with [Ca2+] ionophore A-23187; assay type: functional
Summary of the method: as §3, with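 “control. Assays were run ≥3 times, and IC50 was fitted by Hill equation (common nH, 100% maximum).” for “control.”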

Structure (SMILES)	logP [1]	logP ([1]; read-out: logP)	IC50 (Oryctolagus cuniculus [2]) [µM]	logP [3]	IC50 (Oryctolagus cuniculus [4]) [µM]
O=C(OCCN1CCCCCC1)C1(Cc2ccc([N+](=O)[O-])cc2)c2ccccc2-c2ccccc21	6.92	7.44	4.6	–	–
O=C(OCCN1CCCCCC1)C1(Cc2ccccc2)c2ccccc2-c2ccccc21	7.18	7.68	4	–	–
O=C(OCCN1CCCCCC1)C1(Cc2ccc(Cl)cc2)c2ccccc2-c2ccccc21	7.89	8.41	2.9	–	–
O=C(OCCN1CCCCCC1)C1(Cc2ccc(F)cc2)c2ccccc2-c2ccccc21	7.32	7.92	–	–	–
O=C(Cc1ccsc1)OCCN1CCCCCC1	3.55	3.45	142	–	–
O=C(OCCN1CCCCCC1)C(C1CCCCC1)C1CCCCC1	6.86	8.33	14	–	–
O=C(OCCCN1CCCCCC1)C(c1ccccc1)(c1ccccc1)c1ccccc1	–	7.65	–	6.4	9.2
O=C(OCCN1CCCCCC1)C(c1ccccc1)(c1ccccc1)c1ccccc1	–	7.14	–	6.69	8.2
O=C(OCCN1CCCCCC1)c1c2ccccc2cc2ccccc12	–	6.45	–	6.36	28
O=C(OCCN1CCCCCC1)c1cccc2ccccc12	5.18	5.16	222	–	–
O=C(OCCN1CCCCCC1)C12C[C@H]3C[C@@H](C1)C[C@@H](C2)C3	4.38	5.6	178	–	–
O=C(OCCN1CCCCCC1)c1ccc2ccccc2c1	5.18	5.16	285	–	–
O=C(OCCN1CCCCCC1)C(c1ccccc1)C1CCCCC1 (stereo unspecified)	5.93	6.88	18	–	–
O=C(CC1CCCCC1)OCCN1CCCCCC1	4.93	5.18	290	–	–
O=C(OCCN1CCCCCC1)C(c1ccccc1)c1ccccc1	5.25	5.44	164	–	–
c1ccc(C(CCOCCN2CCCCCC2)(c2ccccc2)c2ccccc2)cc1	–	7.83	–	7.35	5.5
O=C(CC(c1ccccc1)(c1ccccc1)c1ccccc1)OCCN1CCCCCC1	–	7.65	–	7.11	9.3
O=C(CC(c1ccccc1)c1ccccc1)OCCN1CCCCCC1	5.67	5.96	43	–	–
O=C(OCCN1CCCCCC1)C(c1ccccc1)c1ccsc1 (stereo unspecified)	4.9	5.15	47	–	–
O=C(OCCN1CCCCCC1)C(c1ccsc1)C1CCCCC1 (stereo unspecified)	5.98	6.59	25	–	–
COc1ccc(CC2(C(=O)OCCN3CCCCCC3)c3ccccc3-c3ccccc32)cc1	7.09	7.75	2.8	–	–
C(#CCC1(Cc2ccccc2)c2ccccc2-c2ccccc21)CN1CCCCCC1	9.1	–	–	7.9	1.5
O=C(NCCN1CCCCCC1)C(c1ccsc1)C1CCCCC1 (stereo unspecified)	5.11	5.15	75	–	–
O=C(OCCN1CCCCCC1)C1c2ccccc2-c2ccccc21	5.24	5.47	42	–	–
